# Measurements reported in ChEMBL document CHEMBL3576819, “Design, synthesis, biological evaluation and molecular docking studies of phenylpropanoid derivatives as potent anti-hepatitis B virus agents” (Eur J Med Chem, 2015).
# Key:
# Hepatitis B virus [1] = experiment: Antiviral activity against Hepatitis B virus infected in human HepG2.2.15 cells assessed as inhibition of HBeAg secretion at 300 uM after 3 days by ELISA; format: functional; details: HepG2 2.2.15, 72 h
# In short: (§1)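 HepG2.2.15 cells (MEM, 10% FBS, 380 µg/ml G418) seeded at 1×10^5 cells/ml, held 24 h at 37 °C, then treated with various drug concentrations; medium with drug renewed every 3 d for up to 9 d. Culture medium sampled on days 3, 6 and 9, stored at -20 °C, and assayed for secreted antigen. Lamivudine as positive control; IC50 = 50% inhibition of secretion; means of at least two experiments.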
# [2] = Selectivity index, ratio of CC50 for human HepG2.2.15 cells to IC50 for Hepatitis B virus infected in human HepG2.2.15 cells assessed as inhibition of HBsAg secretion; format: functional
# In short: (§2)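 Selectivity index computed as CC50/IC50, with CC50 from cell death of HepG2.2.15 cells after 9 days of treatment (OD 450 nm) and IC50 from 50% inhibition of HBeAg or HBsAg secretion in the same cells; medium with drug renewed every 3 d.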
# Hepatitis B virus [3] = experiment: Antiviral activity against Hepatitis B virus infected in human HepG2.2.15 cells assessed as inhibition of HBsAg secretion at 300 uM after 6 days by ELISA; format: functional; details: HepG2 2.2.15, 144 h; in short: as §1
# Hepatitis B virus [4] = experiment: Antiviral activity against Hepatitis B virus infected in human HepG2.2.15 cells assessed as inhibition of HBeAg secretion at 37.5 uM after 6 days by ELISA; format: functional; details: HepG2 2.2.15, 144 h; in short: as §1
# Hepatitis B virus [5] = experiment: Antiviral activity against Hepatitis B virus infected in human HepG2.2.15 cells assessed as inhibition of HBsAg secretion at 300 uM after 3 days by ELISA; format: functional; details: HepG2 2.2.15, 72 h; in short: as §1
# Hepatitis B virus [6] = experiment: Antiviral activity against Hepatitis B virus infected in human HepG2.2.15 cells assessed as inhibition of HBeAg secretion at 75 uM after 3 days by ELISA; format: functional; details: HepG2 2.2.15, 72 h; in short: as §1
# Hepatitis B virus [7] = experiment: Antiviral activity against Hepatitis B virus infected in human HepG2.2.15 cells assessed as inhibition of HBsAg secretion at 150 uM after 9 days by ELISA; format: functional; details: HepG2 2.2.15, 216 h; in short: as §1
# Hepatitis B virus [8] = experiment: Antiviral activity against Hepatitis B virus infected in human HepG2.2.15 cells assessed as inhibition of HBeAg secretion at 150 uM after 3 days by ELISA; format: functional; details: HepG2 2.2.15, 72 h; in short: as §1
# Hepatitis B virus [9] = experiment: Antiviral activity against Hepatitis B virus infected in human HepG2.2.15 cells assessed as cell survival at 300 uM after 9 days (reference value: 100%); format: functional; details: HepG2 2.2.15, 216 h
# In short: (§3)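 HepG2.2.15 cells (MEM, 10% FBS, 380 µg/ml G418, 37 °C, 5% CO2) seeded at 1×10^5 cells/ml, cultured 24 h, then exposed to various drug concentrations; drug-containing medium renewed every 3 d. OD read at 450 nm after 9 days; percent cell death calculated; CC50 = concentration killing 50% of cells. Means of at least two experiments.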
# Hepatitis B virus [10] = experiment: Antiviral activity against Hepatitis B virus infected in human HepG2.2.15 cells assessed as inhibition of HBsAg secretion at 300 uM after 9 days by ELISA; format: functional; details: HepG2 2.2.15, 216 h; in short: as §1
# Hepatitis B virus [11] = experiment: Antiviral activity against Hepatitis B virus infected in human HepG2.2.15 cells assessed as inhibition of HBsAg secretion by ELISA; format: functional, organism-based; details: HepG2 2.2.15; in short: as §1
# Hepatitis B virus [12] = experiment: Antiviral activity against Hepatitis B virus infected in human HepG2.2.15 cells assessed as inhibition of HBeAg secretion at 150 uM after 9 days by ELISA; format: functional; details: HepG2 2.2.15, 216 h; in short: as §1
# Hepatitis B virus [13] = experiment: Antiviral activity against Hepatitis B virus infected in human HepG2.2.15 cells assessed as cell survival at 37.5 uM after 9 days (reference value: 100%); format: functional; details: HepG2 2.2.15, 216 h; in short: as §3
# Hepatitis B virus [14] = experiment: Antiviral activity against Hepatitis B virus infected in human HepG2.2.15 cells assessed as inhibition of HBeAg secretion by ELISA; format: functional, organism-based; details: HepG2 2.2.15; in short: as §1
# Hepatitis B virus [15] = experiment: Antiviral activity against Hepatitis B virus infected in human HepG2.2.15 cells assessed as inhibition of HBeAg secretion at 75 uM after 9 days by ELISA; format: functional; details: HepG2 2.2.15, 216 h; in short: as §1
# Hepatitis B virus [16] = experiment: Antiviral activity against Hepatitis B virus infected in human HepG2.2.15 cells assessed as inhibition of HBsAg secretion at 37.5 uM after 9 days by ELISA; format: functional; details: HepG2 2.2.15, 216 h; in short: as §1
# Hepatitis B virus [17] = experiment: Antiviral activity against Hepatitis B virus infected in human HepG2.2.15 cells assessed as cell survival at 75 uM after 9 days (reference value: 100%); format: functional; details: HepG2 2.2.15, 216 h; in short: as §3
# Hepatitis B virus [18] = experiment: Antiviral activity against Hepatitis B virus infected in human HepG2.2.15 cells assessed as inhibition of HBeAg secretion at 37.5 uM after 9 days by ELISA; format: functional; details: HepG2 2.2.15, 216 h; in short: as §1
# [19] = Selectivity index, ratio of CC50 for human HepG2.2.15 cells to IC50 for Hepatitis B virus infected in human HepG2.2.15 cells assessed as inhibition of HBeAg secretion; format: functional; in short: as §2
# Hepatitis B virus [20] = experiment: Antiviral activity against Hepatitis B virus infected in human HepG2.2.15 cells assessed as inhibition of HBsAg secretion at 75 uM after 6 days by ELISA; format: functional; details: HepG2 2.2.15, 144 h; in short: as §1
# Hepatitis B virus [21] = experiment: Antiviral activity against Hepatitis B virus infected in human HepG2.2.15 cells assessed as inhibition of HBeAg secretion at 75 uM after 6 days by ELISA; format: functional; details: HepG2 2.2.15, 144 h; in short: as §1
# [22] = Cytotoxicity against human HepG2.2.15 cells assessed as cell death after 9 days by MTT assay; format: cell-based, HepG2 2.2.15; in short: as §3
# Hepatitis B virus [23] = experiment: Antiviral activity against Hepatitis B virus infected in human HepG2.2.15 cells assessed as inhibition of HBsAg secretion at 150 uM after 6 days by ELISA; format: functional; details: HepG2 2.2.15, 144 h; in short: as §1
# Hepatitis B virus [24] = experiment: Antiviral activity against Hepatitis B virus infected in human HepG2.2.15 cells assessed as inhibition of HBsAg secretion at 75 uM after 9 days by ELISA; format: functional; details: HepG2 2.2.15, 216 h; in short: as §1
# Hepatitis B virus [25] = experiment: Antiviral activity against Hepatitis B virus infected in human HepG2.2.15 cells assessed as inhibition of HBeAg secretion at 300 uM after 6 days by ELISA; format: functional; details: HepG2 2.2.15, 144 h; in short: as §1
# Hepatitis B virus [26] = experiment: Antiviral activity against Hepatitis B virus infected in human HepG2.2.15 cells assessed as inhibition of HBsAg secretion at 37.5 uM after 6 days by ELISA; format: functional; details: HepG2 2.2.15, 144 h; in short: as §1
# Hepatitis B virus [27] = experiment: Antiviral activity against Hepatitis B virus infected in human HepG2.2.15 cells assessed as cell survival at 150 uM after 9 days (reference value: 100%); format: functional; details: HepG2 2.2.15, 216 h; in short: as §3
# Hepatitis B virus [28] = experiment: Antiviral activity against Hepatitis B virus infected in human HepG2.2.15 cells assessed as inhibition of HBsAg secretion at 150 uM after 3 days by ELISA; format: functional; details: HepG2 2.2.15, 72 h; in short: as §1
# Hepatitis B virus [29] = experiment: Antiviral activity against Hepatitis B virus infected in human HepG2.2.15 cells assessed as inhibition of HBeAg secretion at 300 uM after 9 days by ELISA; format: functional; details: HepG2 2.2.15, 216 h; in short: as §1
# Hepatitis B virus [30] = experiment: Antiviral activity against Hepatitis B virus infected in human HepG2.2.15 cells assessed as inhibition of HBeAg secretion at 150 uM after 6 days by ELISA; format: functional; details: HepG2 2.2.15, 144 h; in short: as §1
# Hepatitis B virus [31] = experiment: Antiviral activity against Hepatitis B virus infected in human HepG2.2.15 cells assessed as inhibition of HBsAg secretion at 75 uM after 3 days by ELISA; format: functional; details: HepG2 2.2.15, 72 h; in short: as §1
# Hepatitis B virus [32] = experiment: Antiviral activity against Hepatitis B virus infected in human HepG2.2.15 cells assessed as inhibition of HBsAg secretion at 37.5 uM after 3 days by ELISA; format: functional; details: HepG2 2.2.15, 72 h; in short: as §1
# Hepatitis B virus [33] = experiment: Antiviral activity against Hepatitis B virus infected in human HepG2.2.15 cells assessed as inhibition of HBeAg secretion at 37.5 uM after 3 days by ELISA; format: functional; details: HepG2 2.2.15, 72 h; in short: as §1
IC50 (Hepatitis B virus [11]),IC50 (Hepatitis B virus [14]),SMILES,inhibition at 300 µM (Hepatitis B virus [1]),Ratio CC50/IC50 [2],inhibition at 300 µM (Hepatitis B virus [3]),inhibition at 37.5 µM (Hepatitis B virus [4]),inhibition at 300 µM (Hepatitis B virus [5]),inhibition at 75 µM (Hepatitis B virus [6]),inhibition at 150 µM (Hepatitis B virus [7]),inhibition at 150 µM (Hepatitis B virus [8]),viability at 300 µM (Hepatitis B virus [9]),inhibition at 300 µM (Hepatitis B virus [10]),inhibition at 150 µM (Hepatitis B virus [12]),viability at 37.5 µM (Hepatitis B virus [13]),inhibition at 75 µM (Hepatitis B virus [15]),inhibition at 37.5 µM (Hepatitis B virus [16]),viability at 75 µM (Hepatitis B virus [17]),inhibition at 37.5 µM (Hepatitis B virus [18]),Ratio CC50/IC50 [19],CC50 at 216 h [22],also measured
197 µM,209 µM,COc1cc(/C=C/C(=O)O/N=C/c2cccs2)cc(OC)c1OC,15.3%,4.36,56%,17.1%,44.7%,8.64%,46.4%,11.3%,79.9%,57.7%,46.3%,100%,31.6%,24.8%,93.4%,20.6%,4.1,857 µM,inhibition at 75 µM (Hepatitis B virus [20]): 30.6%; inhibition at 75 µM (Hepatitis B virus [21]): 20.9%; inhibition at 150 µM (Hepatitis B virus [23]): 44.4%; inhibition at 75 µM (Hepatitis B virus [24]): 30.9%; inhibition at 300 µM (Hepatitis B virus [25]): 33.1%; inhibition at 37.5 µM (Hepatitis B virus [26]): 21.9%; viability at 150 µM (Hepatitis B virus [27]): 92.6%; inhibition at 150 µM (Hepatitis B virus [28]): 35.6%; inhibition at 300 µM (Hepatitis B virus [29]): 55.1%; inhibition at 150 µM (Hepatitis B virus [30]): 28.2%; inhibition at 75 µM (Hepatitis B virus [31]): 26.3%; inhibition at 37.5 µM (Hepatitis B virus [32]): 17.1%
74.4 µM,105 µM,COc1cc(/C=C/C(=O)O/N=C/c2cccs2)cc2c1OCO2,41.9%,9.1,67.3%,16.1%,59.3%,25.6%,68.2%,33.8%,95.6%,77.9%,57.9%,119%,48.9%,29.7%,107%,29.2%,6.47,677 µM,inhibition at 75 µM (Hepatitis B virus [20]): 37.4%; inhibition at 37.5 µM (Hepatitis B virus [33]): 12.7%; inhibition at 75 µM (Hepatitis B virus [21]): 33.8%; inhibition at 150 µM (Hepatitis B virus [23]): 50.7%; inhibition at 75 µM (Hepatitis B virus [24]): 56.1%; inhibition at 300 µM (Hepatitis B virus [25]): 51.1%; inhibition at 37.5 µM (Hepatitis B virus [26]): 23.3%; viability at 150 µM (Hepatitis B virus [27]): 97.5%; inhibition at 150 µM (Hepatitis B virus [28]): 46.6%; inhibition at 300 µM (Hepatitis B virus [29]): 65.8%; inhibition at 150 µM (Hepatitis B virus [30]): 40%; inhibition at 75 µM (Hepatitis B virus [31]): 35.5%; inhibition at 37.5 µM (Hepatitis B virus [32]): 19.1%
387 µM,469 µM,O/N=C/c1ccccn1,–,1.04,–,–,–,–,–,–,–,–,–,–,–,–,–,–,0.86,402 µM,–
354 µM,431 µM,O/N=C/c1cccs1 [2-THIOPHENECARBOXALDEHYDE OXIME],–,1.59,–,–,–,–,–,–,–,–,–,–,–,–,–,–,1.3,562 µM,–
